TRPC6 inhibitor: mouse TRPC6 channel inhibitors, primary screen, cell-based, HEK293, membrane potential dye | B-score at 10 µM | ACh-evoked depolarization; hits give low values | Short transient receptor potential channel 6 (Mus musculus), Q61143 | hit rate 1.1% among 310,000;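 active means B-score under library mean minus 3 SD, initial fluorescence not abnormally high, positive integrated signal ratio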;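 further: B-score derived from integrated fluorescence ratio over the kinetic read; more negative B-score means stronger inhibition of depolarization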
Target sequence (Q61143 whole entry, looked up): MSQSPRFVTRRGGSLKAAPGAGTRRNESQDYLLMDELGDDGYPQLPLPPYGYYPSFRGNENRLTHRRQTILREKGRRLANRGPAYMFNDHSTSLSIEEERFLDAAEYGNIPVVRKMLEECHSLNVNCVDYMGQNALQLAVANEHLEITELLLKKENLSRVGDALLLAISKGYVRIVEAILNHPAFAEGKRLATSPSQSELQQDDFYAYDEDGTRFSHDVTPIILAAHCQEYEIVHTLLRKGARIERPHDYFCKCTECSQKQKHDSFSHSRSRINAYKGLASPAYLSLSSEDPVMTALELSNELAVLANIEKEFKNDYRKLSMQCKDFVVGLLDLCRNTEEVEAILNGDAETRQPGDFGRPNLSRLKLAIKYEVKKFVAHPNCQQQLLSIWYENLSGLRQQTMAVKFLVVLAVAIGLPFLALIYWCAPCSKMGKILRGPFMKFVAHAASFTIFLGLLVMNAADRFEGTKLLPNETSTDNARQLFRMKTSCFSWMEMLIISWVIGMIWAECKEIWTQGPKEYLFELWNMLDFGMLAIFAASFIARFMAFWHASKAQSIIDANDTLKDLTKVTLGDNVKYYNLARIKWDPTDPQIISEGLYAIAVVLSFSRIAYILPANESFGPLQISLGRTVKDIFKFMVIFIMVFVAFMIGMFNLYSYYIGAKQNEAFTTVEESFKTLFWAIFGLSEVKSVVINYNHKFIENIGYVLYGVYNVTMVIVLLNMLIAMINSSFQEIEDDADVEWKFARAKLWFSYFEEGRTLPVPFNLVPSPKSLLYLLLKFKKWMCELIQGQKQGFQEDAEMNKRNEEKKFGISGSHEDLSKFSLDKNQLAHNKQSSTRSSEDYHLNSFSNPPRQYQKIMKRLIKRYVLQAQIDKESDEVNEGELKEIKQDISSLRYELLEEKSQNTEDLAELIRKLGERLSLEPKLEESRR
TRPC6 activator: mouse TRPC6 channel activators, primary screen, cell-based, HEK293, membrane potential dye; Short transient receptor potential channel 6 (Mus musculus), Q61143; HEK293-TRPC6 membrane potential dye fluorescence; hits give high values; B-score at 10 µM; hit rate 0.13% among 310,000; AID 2550, 2010;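 active means B-score of the integrated fluorescence ratio above library mean plus 3 SD, and starting fluorescence ratio within library mean plus 5 SD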;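 further: higher score means more depolarization so channel activation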
TRPC4 inh: inhibitors of mouse TRPC4 channel, primary screen, Fluo4 calcium, HEK293 TRPC4beta/mu-opioid cells; Short transient receptor potential channel 4 (Mus musculus), Q9QUQ5; DAMGO-evoked Fluo4 calcium flux; hits give low values; B-score at 10 µM; hit rate 0.39% among 300,000; AID 2247, 2010;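 active means B-score over 3 SD under the library average, no early fluorescence shift, positive overall ratio signal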
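Assay system: HEK293 cells with stable TRPC4beta plus mu-opioid receptor expression; Probe or stimulus: DAMGO in two steps, submaximal then maximal; Dosing: single-point compound dosing; Measured by: Fluo4 calcium-dye fluorescence, kinetic read; Read-out basis: B score from integrated Fluo4 fluorescence ratio.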
TRPC4 act: activators of mouse TRPC4 channel, primary screen, Fluo4 calcium, HEK293 TRPC4beta/mu-opioid cells; B-score at 10 µM; Short transient receptor potential channel 4 (Mus musculus), Q9QUQ5; hit rate 0.49% among 310,000; Fluo4 calcium fluorescence; hits give high values;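 active means B-score above 5 SD of library B-scores, and initial fluorescence ratio not above library mean plus 5 SD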;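 further: positive B-score marks a calcium rise read as TRPC4 activation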
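Incubation: 45 min room-temperature Fluo4 loading, 110 s read / System: HEK293 cells stably co-expressing mouse TRPC4beta and mu-opioid receptor / Signal: Fluo4 fluorescence, kinetic / Control set: buffer (low) and maximal DAMGO (high) / Measure: integrated baseline-normalised fluorescence ratio, converted to per-well B score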
Yeast superoxide: reduction of superoxide in aged yeast, primary screen, HTS. superoxide response (% of plate mean), % at 10 µM. AID 2690, 2010. hit rate 0.18% among 330,000. S. cerevisiae aged cells, superoxide DHE fluorescence; hits give low values;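 active means superoxide response under a set limit, about three screen SD below normal, cut at about 65% in these data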;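 further: yeast aged for seven days with compound at 30 °C before DHE staining; 100% = average MFI of all compound-treated wells on the plate with controls excluded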
TRPC4 potent: positive allosteric modulators of TRPC4, primary screen, cell-based, mouse TRPC4beta, HEK293 mu-opioid, Fluo-4 calcium. B-score at 10 µM. AID 2227, 2009. Short transient receptor potential channel 4 (Mus musculus), Q9QUQ5. hit rate 0.42% among 310,000. DAMGO EC20, Fluo-4 Ca2+ flux; hits give high values;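 active means B-score of calcium response area above 5 SD of library B-scores, with initial fluorescence ratio within 5 SD of library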;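 further: B-score of integrated fluorescence ratio over time as area under calcium response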
* = called active by the depositor. In the library only some 2.3% were active in any assay of this set; here they are far more common.

How did CN(Cc1ccccc1)C(=O)c1oc(=O)c2ccccc2c1-c1ccccc1 do in these assays?
TRPC6 inhibitor: inactive; TRPC6 activator: inactive; TRPC4 inh: inactive; TRPC4 act: inactive; Yeast superoxide: 121; TRPC4 potent: 16*

Results for O=c1c(-c2ccccc2)nnc2sc(COc3ccc(Br)cc3)nn12 ?
TRPC6 inhibitor: inactive; TRPC6 activator: inactive; TRPC4 inh: inactive; TRPC4 act: inactive; Yeast superoxide: 105; TRPC4 potent: inactive

Results for COc1ccc(C2=NN(C(=O)c3ccccc3)C(c3ccc(OC)c(OC)c3)C2)c(O)c1 (centres undefined) ?
TRPC6 inhibitor: inactive; TRPC6 activator: inactive; TRPC4 inh: -7*; TRPC4 act: inactive; TRPC4 potent: inactive

What do the screens show for `Cc1[nH]c2ccccc2c1C(=O)CN1C(=O)NC(C)(c2ccc(Cl)cc2Cl)C1=O` (centres undefined)?
TRPC6 inhibitor: inactive; TRPC6 activator: inactive; TRPC4 inh: inactive; TRPC4 act: inactive; Yeast superoxide: 114; TRPC4 potent: 20*

Results for CCCN1CCN(CCCNC(=O)c2ccc3nc(N4CCCCC4)sc3c2)CC1 ?
TRPC6 inhibitor: inactive; TRPC6 activator: inactive; TRPC4 inh: inactive; TRPC4 act: inactive; Yeast superoxide: 90; TRPC4 potent: inactive

How did COc1cccc(CN(C(=O)/C=C/c2ccc(Cl)cc2)C2CCS(=O)(=O)C2)c1 (centres undefined) do in these assays?
TRPC6 inhibitor: inactive; TRPC6 activator: inactive; TRPC4 inh: inactive; TRPC4 act: inactive; Yeast superoxide: 117; TRPC4 potent: inactive

What do the screens show for `CCCCCOc1ccc2oc(=O)c3c(c2c1)CCCN3C(=O)CN1CCCC(C(=O)OCC)C1` (centres undefined)?
TRPC6 inhibitor: inactive; TRPC6 activator: inactive; TRPC4 inh: inactive; TRPC4 act: inactive; Yeast superoxide: 109; TRPC4 potent: 33*

How did COc1cccc(N2CC(NC(=O)C(=O)c3c(C)[nH]c4ccccc34)CC2=O)c1 (centres undefined) do in these assays?
TRPC6 inhibitor: inactive; TRPC6 activator: inactive; TRPC4 inh: inactive; TRPC4 act: inactive; Yeast superoxide: 115; TRPC4 potent: inactive

What do the screens show for `O=C(O)CCCN1C(=O)/C(=C\c2ccc(-c3nc4ccccc4s3)o2)SC1=S`?
TRPC6 inhibitor: inactive; TRPC6 activator: inactive; TRPC4 inh: inactive; TRPC4 act: inactive; Yeast superoxide: 97; TRPC4 potent: 19*

What do the screens show for `c1ccc(Nc2nc(N3CCNCC3)nc(N3CCOCC3)n2)cc1`?
TRPC6 inhibitor: inactive; TRPC6 activator: inactive; TRPC4 inh: inactive; TRPC4 act: 65*; Yeast superoxide: 87; TRPC4 potent: inactive

Results for CCOC(=O)c1ccc(NC(=S)NNC(C)(C)C)cc1 ?
TRPC6 inhibitor: inactive; TRPC6 activator: inactive; TRPC4 inh: inactive; TRPC4 act: inactive; Yeast superoxide: 86; TRPC4 potent: inactive

What do the screens show for `Cc1ccc(NS(=O)(=O)c2ccc(CCC(=O)N3CCCC3)cc2)cc1`?
TRPC6 inhibitor: inactive; TRPC6 activator: inactive; TRPC4 inh: inactive; TRPC4 act: inactive; Yeast superoxide: 107; TRPC4 potent: inactive

How did O=C(O)/C=C\C(=O)Nc1ccc(N2CCN(c3ccc(Cl)c(Cl)c3)CC2)cc1 do in these assays?
TRPC6 inhibitor: inactive; TRPC6 activator: inactive; TRPC4 inh: -6*; TRPC4 act: inactive; Yeast superoxide: 109; TRPC4 potent: inactive

Results for CCn1c(NC(C)=O)nc2ccccc21 ?
TRPC6 inhibitor: inactive; TRPC6 activator: inactive; TRPC4 inh: inactive; TRPC4 act: inactive; Yeast superoxide: 99; TRPC4 potent: inactive

Results for Cc1ccc(-n2c(=O)c3c(n4cnnc24)-c2ccccc2CC32CCCCC2)cc1 ?
TRPC6 inhibitor: inactive; TRPC6 activator: inactive; TRPC4 inh: inactive; TRPC4 act: inactive; Yeast superoxide: 87; TRPC4 potent: inactive

Results for Cc1ccc(N(Cc2ccccc2)C(=O)c2cc(S(=O)(=O)N3CCOCC3)ccc2Cl)cc1 ?
TRPC6 inhibitor: inactive; TRPC6 activator: inactive; TRPC4 inh: inactive; TRPC4 act: inactive; Yeast superoxide: 98; TRPC4 potent: 10*

How did Cc1cc(-c2n[nH]c(=S)n2/N=C/c2cccc(O)c2)n[nH]1 do in these assays?
TRPC6 inhibitor: inactive; TRPC6 activator: inactive; TRPC4 inh: inactive; TRPC4 act: inactive; Yeast superoxide: 65*; TRPC4 potent: inactive

Results for Cc1oc(-c2cccc(Cl)c2)nc1CS(=O)(=O)CC(=O)NC1CC1 ?
TRPC6 inhibitor: inactive; TRPC6 activator: inactive; TRPC4 inh: inactive; TRPC4 act: inactive; Yeast superoxide: 104; TRPC4 potent: inactive

How did CC(O)(C#CCN1CCCC1)c1ccccc1 (centres undefined) do in these assays?
TRPC6 inhibitor: inactive; TRPC6 activator: inactive; TRPC4 inh: inactive; TRPC4 act: inactive; Yeast superoxide: 100; TRPC4 potent: inactive

How did CCOc1cccc(C(=O)NC(=S)Nc2cccc(C)c2)c1 do in these assays?
TRPC6 inhibitor: inactive; TRPC6 activator: inactive; TRPC4 inh: inactive; TRPC4 act: inactive; Yeast superoxide: 90; TRPC4 potent: inactive

What do the screens show for `CCC(C)(C(=O)NC1CCCCC1)N(Cc1cccs1)C(=O)c1ccccn1` (centres undefined)?
TRPC6 inhibitor: inactive; TRPC6 activator: inactive; TRPC4 inh: -7*; TRPC4 act: 46*; Yeast superoxide: 103; TRPC4 potent: inactive

How did CSCCC(NC(=O)c1ccccc1)C(=O)Nc1ccc(NC(C)=O)cc1 (centres undefined) do in these assays?
TRPC6 inhibitor: -5.2*; TRPC6 activator: inactive; TRPC4 inh: inactive; TRPC4 act: inactive; Yeast superoxide: 93; TRPC4 potent: inactive

How did Cc1cc(C)c2c(=O)n(CC(=O)Nc3ccc(Br)c(C)c3)sc2n1 do in these assays?
TRPC6 inhibitor: inactive; TRPC6 activator: inactive; TRPC4 inh: inactive; TRPC4 act: inactive; Yeast superoxide: 79; TRPC4 potent: inactive

Results for Cc1ccc(SC[C@H](Cc2ccccc2)N2CCN(CC(C)C)CCC2=O)cc1 ?
TRPC6 inhibitor: inactive; TRPC6 activator: inactive; TRPC4 act: 47*; Yeast superoxide: 97; TRPC4 potent: inactive

What do the screens show for `CSc1nc(Oc2ccc(C)cc2)cc(C(F)(F)F)n1`?
TRPC6 inhibitor: inactive; TRPC6 activator: inactive; TRPC4 inh: inactive; TRPC4 act: inactive; Yeast superoxide: 112; TRPC4 potent: inactive

Bioassay records as filed in PubChem.
